Measurements published in PMC8408915 (Biochemistry, 2021).

Each substance was assayed against T1, KDAC8 (Homo sapiens, UniProt Q9BY41) (assay: KDAC8 endpoint in vitro deacetylation activity assay). Settings: low ionic strength buffer; 200 nM KDAC8, 100 μM peptide, 25 °C, 15-60 min; average of n≥3; limit of reliable detection 0.0004 s^−1.
T1 sequence (Q9BY41 1-377): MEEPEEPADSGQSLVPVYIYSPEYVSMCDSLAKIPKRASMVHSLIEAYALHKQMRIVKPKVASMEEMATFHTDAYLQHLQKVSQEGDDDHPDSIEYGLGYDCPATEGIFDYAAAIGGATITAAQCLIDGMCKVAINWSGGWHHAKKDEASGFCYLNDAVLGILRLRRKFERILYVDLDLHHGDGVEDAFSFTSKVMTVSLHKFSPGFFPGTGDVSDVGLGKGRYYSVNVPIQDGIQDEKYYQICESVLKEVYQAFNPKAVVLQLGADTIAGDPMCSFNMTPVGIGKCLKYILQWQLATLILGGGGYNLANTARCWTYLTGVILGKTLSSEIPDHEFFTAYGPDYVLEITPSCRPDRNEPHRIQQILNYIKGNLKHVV
Format: biochemical
Method in brief: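 KDAC8 carried a C-terminal His6 tag. It was expressed in ExpiSf9 cells after bacmid transfection (28 °C, 5 days, then 2 days of suspension amplification) and purified on cobalt (TALON) affinity resin. Peptides were N-terminally acetylated and C-terminally amidated. Buffer was 30 mM potassium phosphate pH 7.6 with 5% glycerol and no KCl. Product was detected with fluorescamine, and endpoint activity was averaged.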

| Substance | Specific activity of KDAC8 with biologically relevant putative KDAC substrates |
| --- | --- |
| LSGK^acGNP | - (- indicates no activity above the limit of reliable detection (0.0004 s^−1).) |
| SVRK^acGIM | 0.0036 ± 0.0008 s^−1 |
| GTAK^acSVT | - (- indicates no activity above the limit of reliable detection (0.0004 s^−1).) |
| APRK^acQLA | 0.00163 ± 0.00014 s^−1 |
| LGGK^acQRA | - (- indicates no activity above the limit of reliable detection (0.0004 s^−1).) |
| TGGK^acAPR | - (- indicates no activity above the limit of reliable detection (0.0004 s^−1).) |
| GVGK^acYIN | 0.0007 ± 0.0004 s^−1 |
| EIGK^acTLA | - (- indicates no activity above the limit of reliable detection (0.0004 s^−1).) |
| ITGK^acPSG | - (- indicates no activity above the limit of reliable detection (0.0004 s^−1).) |
| GALK^acAPS | - (- indicates no activity above the limit of reliable detection (0.0004 s^−1).) |
| PEAK^acSLL | - (- indicates no activity above the limit of reliable detection (0.0004 s^−1).) |
| AARK^acSAP | 0.0026 ± 0.0002 s^−1 |
| QTAK^acDAG | - (- indicates no activity above the limit of reliable detection (0.0004 s^−1).) |
| SHLK^acAHL | - (- indicates no activity above the limit of reliable detection (0.0004 s^−1).) |
| EVGK^acLLN | - (- indicates no activity above the limit of reliable detection (0.0004 s^−1).) |
